Test results: ChEMBL document CHEMBL1828595, “A facile four-component sequential protocol in the expedient synthesis of novel 2-aryl-5-methyl-2,3-dihydro-1H-3-pyrazolones in water and their antitubercular evaluation” (2011)
≈ marks a conversion by molar mass, not a printed value.

What follows are molecules tested on Mycobacterium tuberculosis (assay: Ratio of MIC for ethambutol to compound for Mycobacterium tuberculosis H37Rv by agar dilution method).
Format: functional
In short: (§1)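 Ratio of reference-drug MIC to test-compound MIC. Both MICs were measured against M. tuberculosis H37Rv by agar dilution on OADC-supplemented Middlebrook 7H11 at pH 7.4, with 99% growth inhibition as endpoint, in duplicate.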

In the case of `Cc1[nH]n(-c2ccc(F)cc2)c(=O)c1C(c1ccc(Cl)cc1Cl)c1c(O)ccc2ccccc12` (stereo not given), the Ratio is reported as 4.75.

These molecules were tested on Mycobacterium tuberculosis (assay: Antitubercular activity against Mycobacterium tuberculosis H37Rv by agar dilution method).
Format: functional
In short: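 M. tuberculosis H37Rv on Middlebrook 7H11 agar with OADC, agar dilution per NCCLS-type MIC method, pH 7.4. MIC taken as the lowest concentration inhibiting 99% of bacterial growth, determined in duplicate.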

First: Cc1[nH]n(-c2ccccc2)c(=O)c1C(c1ccccc1[N+](=O)[O-])c1c(O)ccc2ccccc12 (stereo not given)
Second: Cc1[nH]n(-c2ccccc2)c(=O)c1C(c1ccccc1)c1c(O)ccc2ccccc12 (stereo not given)
The MIC of the first is 2.2-fold lower: 13.8 µM (≈ 6.23 µg/mL) for the first, 30.8 µM (≈ 12.5 µg/mL) for the second.

Compared with `Cc1[nH]n(-c2ccc(F)cc2)c(=O)c1C(c1ccc(Cl)cc1)c1c(O)ccc2ccccc12` (stereo not given), `Cc1ccc(C(c2c(C)[nH]n(-c3ccc(F)cc3)c2=O)c2c(O)ccc3ccccc23)cc1` (stereo not given) is 4.2-fold higher in MIC: 3.4 µM (≈ 1.56 µg/mL) for the first, 14.2 µM (≈ 6.23 µg/mL) for the second.

First: Cc1[nH]n(-c2ccc(F)cc2)c(=O)c1C(c1ccccc1)c1c(O)ccc2ccccc12 (stereo not given)
Second: Cc1[nH]n(-c2ccc(F)cc2)c(=O)c1C(c1ccc(F)cc1)c1c(O)ccc2ccccc12 (stereo not given)
The MIC of the first is 2.1-fold higher: 14.7 µM (≈ 6.24 µg/mL) for the first, 7.1 µM (≈ 3.14 µg/mL) for the second.

Going from `Cc1[nH]n(-c2ccccc2)c(=O)c1C(c1ccc([N+](=O)[O-])cc1)c1c(O)ccc2ccccc12` (stereo not given) to `Cc1[nH]n(-c2ccccc2)c(=O)c1C(c1ccc(Cl)cc1)c1c(O)ccc2ccccc12` (stereo not given), the MIC rises from 6.9 µM (≈ 3.12 µg/mL) to 14.1 µM (≈ 6.22 µg/mL) (2-fold).

First: CC[C@@H](CO)NCCN[C@@H](CC)CO [ETHAMBUTOL]
Second: NNC(=O)c1ccncc1 [ISONIAZID]
The MIC of the first is 19-fold higher: 7.6 µM (≈ 1.55 µg/mL) for the first, 0.4 µM (≈ 0.0549 µg/mL) for the second.

First: Cc1[nH]n(-c2ccc(Cl)cc2)c(=O)c1C(c1ccc(Cl)cc1)c1c(O)ccc2ccccc12 (stereo not given)
Second: Cc1[nH]n(-c2ccc(F)cc2)c(=O)c1C(c1ccc([N+](=O)[O-])cc1)c1c(O)ccc2ccccc12 (stereo not given)
The MIC of the first is 2-fold higher: 6.6 µM (≈ 3.14 µg/mL) for the first, 3.3 µM (≈ 1.55 µg/mL) for the second.

`COc1ccc(C(c2c(C)[nH]n(-c3ccccc3)c2=O)c2c(O)ccc3ccccc23)cc1` (stereo not given) and `Cc1ccc(C(c2c(C)[nH]n(-c3ccccc3)c2=O)c2c(O)ccc3ccccc23)cc1` (stereo not given) are within 1.5-fold of each other in MIC: 28.6 µM (≈ 12.5 µg/mL) for the first, 29.7 µM (≈ 12.5 µg/mL) for the second.

First: Cc1[nH]n(-c2ccc(F)cc2)c(=O)c1C(c1ccc(Cl)cc1Cl)c1c(O)ccc2ccccc12 (stereo not given)
Second: Cc1[nH]n(-c2ccc(F)cc2)c(=O)c1C(c1cccc([N+](=O)[O-])c1)c1c(O)ccc2ccccc12 (stereo not given)
The MIC of the first is 4.2-fold lower: 1.6 µM (≈ 0.789 µg/mL) for the first, 6.7 µM (≈ 3.15 µg/mL) for the second.

Going from `Cc1[nH]n(-c2ccccc2)c(=O)c1C(c1ccc(C(C)C)cc1)c1c(O)ccc2ccccc12` (stereo not given) to `CO[C@H]1/C=C/O[C@@]2(C)Oc3c(C)c(O)c4c(O)c(c(/C=N/N5CCN(C)CC5)c(O)c4c3C2=O)NC(=O)/C(C)=C\C=C\[C@H](C)[C@H](O)[C@@H](C)[C@@H](O)[C@@H](C)[C@H](OC(C)=O)[C@@H]1C` [RIFAMPIN], the MIC falls from 14 µM (≈ 6.28 µg/mL) to 0.1 µM (≈ 0.0823 µg/mL) (140-fold).

The molecules below were run on Mycobacterium tuberculosis (assay: Ratio of MIC for ciprofloxacin to compound for Mycobacterium tuberculosis H37Rv by agar dilution method).
Format: functional
In short: as §1

With `Cc1[nH]n(-c2ccc(F)cc2)c(=O)c1C(c1ccc(Cl)cc1Cl)c1c(O)ccc2ccccc12` (stereo not given) the Ratio was 2.94.
